Rows were chosen to be rich in hits. Some 2.6% of all compounds tested hit in one or more screens of this group.
SENP7 block: inhibitors of human SENP7 protease; Q9BQF6; recombinant SENP7, Z-RLRGG-aminoluciferin luminescence, 40 min; 330,000 tested, 1.5% active; inhibition, % at 5 µM;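 active means inhibition above about 50% at the single test dose, limit read from the data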
SENP8 block-1: inhibitors of human SENP8 protease; Q96LD8; purified SENP8, Z-RLRGG-aminoluciferin cleavage, luminescence; inhibition, % at 10 µM; 330,000 tested, 1.2% active; AID 2540; in the data active means inhibition above about 50%
Target sequence (Q96LD8 whole entry, looked up): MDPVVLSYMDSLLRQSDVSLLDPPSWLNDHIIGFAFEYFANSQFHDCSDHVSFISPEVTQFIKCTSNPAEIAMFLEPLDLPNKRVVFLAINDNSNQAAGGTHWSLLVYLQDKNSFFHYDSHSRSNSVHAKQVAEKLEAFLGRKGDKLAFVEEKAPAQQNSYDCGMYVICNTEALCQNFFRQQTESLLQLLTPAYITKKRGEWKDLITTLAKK
Platelet DG rel: platelet dense granule release activity | AID 1663 | inhibition, %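 (compounds screened at 7.5 µM in platelet-rich plasma)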 | 300,000 tested, 0.22% active | human platelet-rich plasma, SFLLRN dense granule ATP release, luminescence;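 active means mean replicate score, as percent of positive control, at or above 50; inconclusive means mean below 50 but at least one replicate at or above 50; inactive means mean and every replicate below 50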
SENP8 block-2: inhibitors of human SENP8 protease. Q96LD8. recombinant SENP8, Nedd8 substrate fluorescence. inhibition, % at 20 µM. 360,000 tested, 0.64% active. AID 602440; in the data active means inhibition mostly above about 40%, no sharp cut-off; inactive means mostly below about 27%
SENP6 block: blocks the human protease SENP6. Q9GZR1. Recombinant SENP6 catalytic domain, aminoluciferin luminescence. inhibition, % at 10 µM. 330,000 tested, 1.8% active. AID 2599;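 active means inhibition above about 50% at the single tested dose, limit read from the data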
SENP1 FRET inh: SENP1 (human) catalytic domain inhibition | Q9P0U3 | recombinant SENP1 catalytic domain, CyPet-SUMO1-YPet FRET cleavage | inhibition, % at 10 µM | 360,000 tested, 0.21% active | AID 624204;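 active means inhibition at least 30% at 10 µM, raw YFP signal under a set limit, fluorescence ratio 0.5 to 1.5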
Target sequence (Q9P0U3 419-644 limits assumed): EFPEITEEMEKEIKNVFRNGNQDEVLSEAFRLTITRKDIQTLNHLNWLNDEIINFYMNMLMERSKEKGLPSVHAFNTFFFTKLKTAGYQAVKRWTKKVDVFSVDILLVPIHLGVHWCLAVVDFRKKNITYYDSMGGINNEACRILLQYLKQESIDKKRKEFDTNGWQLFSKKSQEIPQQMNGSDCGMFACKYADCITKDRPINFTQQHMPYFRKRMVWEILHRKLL
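System: Recombinant human SENP1 catalytic domain, His6-tagged | Incubation: Enzyme reaction for 50 min at room temperature, dark | Medium: Tris pH 8 with BME, BSA, NP40 and catalase | Also added: 25 nM SUMO1 FRET substrate | Compound: 10 µM single point, 0.5% DMSO | Measured by: FRET fluorescence in CFP and YFP emission channels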
SENP8 confirm: confirmation of human SENP8 protease inhibitors | shares compounds with SENP7 block | Recombinant SENP8, Z-RLRGG-aminoluciferin luminescence, 60 min | inhibition, % at 12.5 µM | 6,200 tested, 40% active | AID 488912;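 active means mean inhibition across replicates above about 50%, limit read from the data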
SENP6 confirm: human SENP6 inhibition, confirmed; shares compounds with SENP7 block; recombinant SENP6, Z-RLRGG-aminoluciferin luminescence; inhibition, % at 12.5 µM; 6,200 tested, 58% active
SENP7 confirm: confirmation of human SENP7 protease inhibitors. shares compounds with SENP7 block. recombinant SENP7, Z-RLRGG-aminoluciferin luminescence, 40 min. inhibition, % at 12.5 µM. 6,200 tested, 69% active
Casp3 select: caspase-3 inhibition (SENP selectivity assay) | shares compounds with SENP7 block | purified caspase-3, Z-DEVD-aminoluciferin luminescence, 60 min | inhibition, % at 12.5 µM | 6,200 tested, 60% active | AID 488918;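 active means mean inhibition above about 50%, limit read from the data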
Target sequence (P42574 28-227 limits assumed): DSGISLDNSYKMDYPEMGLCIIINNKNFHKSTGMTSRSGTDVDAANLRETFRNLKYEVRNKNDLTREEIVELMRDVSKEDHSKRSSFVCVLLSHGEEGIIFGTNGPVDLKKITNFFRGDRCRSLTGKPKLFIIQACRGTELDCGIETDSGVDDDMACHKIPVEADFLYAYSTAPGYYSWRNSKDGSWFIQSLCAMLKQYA
Luc interf: luminescence interference (SENP counter-screen); shares compounds with SENP7 block; Pre-incubated SENP8/Z-RLRGG-aminoluciferin, luciferase luminescence interference; inhibition, % at 12.5 µM; 6,200 tested, 39% active; AID 488919;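 active means mean inhibition above about 50% when retested at one dose, limit read from the data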
Hits are given with their value; - = inactive; ? = inconclusive; . = no result given.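 How the source made its calls, unless noted: active means mean inhibition above about 50% in the one-dose retest (limit read from the data); inactive means the rest.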

SMILES | SENP7 block | SENP8 block-1 | Platelet DG rel | SENP8 block-2 | SENP6 block | SENP1 FRET inh | SENP8 confirm | SENP6 confirm | SENP7 confirm | Casp3 select | Luc interf
O=C(NNc1cccc(Cl)n1)Nc1ccc(Cl)cc1 | - | - | - | - | - | - | . | . | . | . | .
Cc1ccc(S(=O)(=O)N2CCOCC2)cc1NC(=O)COC(=O)/C=C/c1ccco1 | - | - | . | - | - | - | . | . | . | . | .
CCN(C(=O)COC(=O)c1cc(-c2ccc3cc(OC)ccc3c2)nc2ccccc12)C1CCS(=O)(=O)C1 (stereo not drawn) | 92 | 89 | - | . | 94 | . | - | 74 | - | 77 | -
Cc1ccc(NC(=O)Cc2noc3ccccc23)cc1 | - | - | - | - | 51 | - | - | - | 74 | 61 | -
Oc1ccc(Cl)cc1N=Nc1ccccc1 | 67 | - | - | - | 73 | - | - | - | 80 | - | -
COc1ccc(OC(=O)c2cc3ccccc3o2)cc1 | 70.7 | - | - | - | 60.8 | - | - | - | 88.9 | - | -
O=C(COC(=O)c1ccc2c(c1)OCCO2)Nc1ccc(F)cc1F | - | - | . | - | - | - | . | . | . | . | .
CCCCSc1nnc(CSc2nc3nc(C)cc(C)n3n2)o1 | 78 | - | - | - | - | - | - | - | - | - | -
NC(=O)c1ccccc1OCC(=O)Nc1ccc2c(c1)CCC2 | - | - | . | - | - | - | . | . | . | . | .
Cc1ccc(OCc2nc3ccccc3[nH]2)cc1 | 67.5 | 60.7 | - | - | - | - | 52.0 | 53.2 | 77.8 | 70.5 | 61.2
Cc1cc(C)c(O)c(-c2cc(C(=O)Nc3cccnc3)[nH]n2)c1 | - | - | - | - | 68.1 | - | - | - | 73.1 | - | -
C/C(=N\OCc1ccc(C#N)cc1)c1ccc(S(=O)(=O)N(C)C)cc1 | - | - | - | - | - | - | . | . | . | . | .
Nc1ccc(-c2nc3ccccc3o2)cc1 | 67.0 | 55.2 | - | - | 60.5 | - | 70.1 | 65.4 | 89.7 | 70.1 | 70.7
COC(=O)c1ccc(NC(=O)C(OC)c2ccccc2)cc1 (stereo not drawn) | - | - | - | - | - | - | . | . | . | . | .
Nc1c(C(=O)Nc2ccc3c(c2)OCCO3)nnn1Cc1cccc(Br)c1 | 58 | - | - | - | 68 | - | - | - | 85 | - | 66
CSc1cccc(NC(=O)C(=O)NCc2ccccc2)c1 | - | - | - | - | - | - | . | . | . | . | .
COc1ccc(OC(=O)c2ccc3nsnc3c2)cc1 | 59 | - | - | - | - | - | - | - | - | - | -
Cn1c(N)c(C(=O)COC(=O)C2=NNC(=O)CC2)c(=O)n(C)c1=O | - | - | - | - | - | - | . | . | . | . | .
COC1c2ccccc2C(=O)N1Cc1ccc(F)cc1 (stereo not drawn) | - | - | - | - | - | - | . | . | . | . | .
Cc1ccc(C(=O)/C=C/Nc2ccccn2)cc1 | 97.3 | 93.4 | 64.1 | - | 95.1 | - | 94.1 | 97.6 | 101.8 | 96.5 | 62.4
O=C(N/N=C/c1ccc([N+](=O)[O-])cc1)c1[nH]ncc1Br | 85 | 72 | - | - | 86 | - | - | - | - | 88 | -
CC1CN(C(=O)C(C)OC(=O)c2ccc3ncsc3c2)CC(C)O1 (stereo not drawn) | - | - | . | - | - | - | . | . | . | . | .
CC(C)C(=O)Nc1ccc2nn(-c3ccccc3)nc2c1 | 51 | - | - | - | - | - | - | - | 71 | - | -
NC(=O)c1ccccc1NC(=O)/C=C/c1ccc(Cl)cc1 | 63 | - | - | - | 51 | - | - | - | 89 | 66 | -
CC12C=CC(=O)C=C1CCC1C2C(O)CC2(C)C1CCC2(O)C(=O)CO (stereo not drawn) | . | . | . | - | . | - | . | . | . | . | .
SMILES | SENP7 block | SENP8 block-1 | Platelet DG rel | SENP8 block-2 | SENP6 block | SENP1 FRET inh | SENP8 confirm | SENP6 confirm | SENP7 confirm | Casp3 select | Luc interf
CCCCCCOc1ccc(C(=O)O)cc1 | - | - | - | - | - | - | . | . | . | . | .
CC1(C(=O)NS(=O)(=O)c2cccc(Cl)c2)CCN1C(=O)c1ccccc1 (stereo not drawn) | . | . | . | - | . | - | . | . | . | . | .
Cc1ccc(C(=O)OCC(=O)NC(C)c2ccccc2)s1 (stereo not drawn) | - | - | . | - | - | - | . | . | . | . | .
CCOC(=O)C(C)Sc1nc(-c2cccs2)ccc1C#N (stereo not drawn) | - | - | - | - | - | - | . | . | . | . | .
COc1cc(/C=C/c2ccc3cccc(O)c3n2)ccc1O | 51 | 60 | - | - | 80 | - | 71 | 75 | 92 | - | 82
Cc1occc1C(=O)Nc1ccc(Br)cc1F | - | - | - | - | 56 | - | - | - | 73 | 63 | -
COc1ccc(C=C2C(=O)c3ccccc3C2=O)cc1O | 96.2 | 94.1 | - | - | 95.1 | - | 98.3 | 98.4 | 101.9 | 94.0 | -
CCn1cc(C(=O)N[C@@H](CCSC)C(=O)NC(C)(C)CO)c(=O)c2cc3c(cc21)OCO3 | - | - | - | - | - | - | . | . | . | . | .
CC(C)(C)c1ccc(OCc2ccc(C(=O)NN)o2)cc1 | - | - | - | - | - | - | . | . | . | . | .
Cc1cccc(NC(=O)c2cc(-c3ccc(C)c(C)c3O)n[nH]2)c1 | 85.6 | - | - | - | - | - | - | - | 94.6 | 59.4 | 54.2
Cc1noc(NS(=O)(=O)c2ccc(NC(=O)c3cnc4scc(C)n4c3=O)cc2)c1C | - | - | - | - | 67 | - | - | - | 69 | 82 | -
COc1ccc(Cl)cc1NC(=O)c1cc(-c2cc(C)ccc2O)n[nH]1 | - | - | - | - | - | - | . | . | . | . | .
COc1ccccc1-c1nc2ccccc2nc1-c1ccccc1OC | - | - | - | - | - | - | . | . | . | . | .
c1ccc(-c2noc(-c3ccc4c(c3)OCO4)n2)nc1 | - | 98 | 95 | - | 98 | - | - | 97 | 103 | 98 | -
O=C(Cc1ccc(Cl)cc1)c1ccc(O)cc1 | - | - | - | - | 51.0 | - | 54.9 | - | 78.7 | - | 63.3
Cc1cc(N(C)C)ccc1N=Nc1ccc(N)cc1 | - | - | - | - | - | - | . | . | . | . | .
CC1OC(Nc2cccc3ccccc23)C(O)C(O)C1O (stereo not drawn) | - | 89 | - | - | 95 | - | - | 52 | - | - | -
Oc1c(-c2cc(-c3ccco3)[nH]n2)ccc2ccccc12 | 55 | 55 | - | - | - | - | - | 69 | 86 | - | -
CCOC(=O)Cn1nc(C)c(NC(=O)COc2ccc(OC)cc2)c1C | - | - | - | - | - | - | . | . | . | . | .
c1cnc2ccc(-c3ccc4ncccc4c3)cc2c1 | - | 55 | - | - | 77 | - | 72 | 71 | 87 | 65 | 76
CC1Cc2cc(/C=C3/SC(=S)N(C)C3=O)ccc2O1 (stereo not drawn) | 63 | 61 | - | - | 74 | - | - | - | - | 52 | -
Cc1ccc(S(=O)(=O)N2CCC(C(=O)Nc3cc(C(F)(F)F)ccc3N3CCOCC3)CC2)cc1C | - | - | - | - | - | - | . | . | . | . | .
O=C(NC1CCCC1)C(c1ccccc1)n1c(CSCCOc2ccccc2)nc2ccccc21 (stereo not drawn) | . | . | . | - | . | - | . | . | . | . | .

Screening results deposited in PubChem BioAssay by several laboratories.
